Values belong to the compound of their own block, whether it stands above or below them.
Experiments:
[1] = AUC (0 to t) in Sprague-Dawley rat at 2 mg/kg, iv by LC-MS/MS method; format: ADME, organism-based; settings: in vivo
In short: (§1)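 Single intravenous dose of 2 mg/kg given to Sprague-Dawley rats. Values are the mean ± SD of three independent determinations.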

[2] = Volume of distribution at steady state in Sprague-Dawley rat at 2 mg/kg, iv by LC-MS/MS method; format: ADME, organism-based; settings: in vivo, read-out: Vdss
In short: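 Sprague-Dawley rats receive a single intravenous dose of 2 mg/kg. Pharmacokinetic parameters derived are C0, clearance, Vss, T1/2, AUC(0−t) and AUC(0−∞). Values are averages of three independent determinations, reported as mean ± SD.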

[3] = Partition coefficient, log P of the compound by UV-metric method; format: physicochemical; settings: octanol/water
CYP3A4 = CYP3A4 (Homo sapiens, UniProt P08684); assay: Inhibition of CYP3A4 in human liver microsomes at 10 uM using midozolam as substrate preincubated for 10 mins followed by NADPH addition measured after 10 mins by LC-MS/MS method; format: ADME; settings: probe midozolam
In short: (§2)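 Each CYP isoform was tested at 10 μM compound. Positive controls: α-naphthoflavone (CYP1A2), sulfaphenazole (CYP2C9), ticlopidine (CYP2C19), quinidine (CYP2D6), ketoconazole (CYP3A4).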

CYP2D6 = CYP2D6 (Homo sapiens, UniProt P10635); assay: Inhibition of CYP2D6 in human liver microsomes at 10 uM using dextromethorphan as substrate preincubated for 10 mins followed by NADPH addition measured after 10 mins by LC-MS/MS method; format: ADME; settings: probe dextromethorphan; in short: as §2
[4] = Aqueous solubility of the compound at pH 2.0 by UV-metric method; format: physicochemical
CYP2C19 = CYP2C19 (Homo sapiens, UniProt P33261); assay: Inhibition of CYP2C19 in human liver microsomes at 10 uM using S-mephenytoin as substrate preincubated for 10 mins followed by NADPH addition measured after 10 mins by LC-MS/MS method; format: ADME; settings: probe S-mephenytoin; in short: as §2
[5] = Aqueous solubility of the compound at pH 7.4 by UV-metric method; format: physicochemical
[6] = Stability in rat liver microsomes assessed as compound remaining at 1 uM in absence of NADPH regenerating system measured after 1 hr by LC-MS/MS method; format: ADME, microsome; settings: read-out: Stability
In short: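 Control incubation with rat liver microsomes: buffer replaces the NADPH regenerating system for the whole 60 min incubation. Read-out is percent of parent compound remaining.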

[7] = Clearance in Sprague-Dawley rat at 2 mg/kg, iv by LC-MS/MS method; format: ADME, organism-based; settings: in vivo; in short: as §1
[8] = Cmax in Sprague-Dawley rat at 2 mg/kg, iv by LC-MS/MS method; format: ADME, organism-based; design: dose 2 mg/kg, route intravenous; settings: in vivo; in short: as §1
[9] = target: Voltage-gated inwardly rectifying potassium channel KCNH2 (Homo sapiens, UniProt Q12809); assay: Inhibition of human ERG by Qpatch assay
In short: (§3)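 hERG current was recorded by automated patch clamp (Qpatch 16×) in CHO cells expressing hERG.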

hERG (KCNH2) = hERG (KCNH2) (Homo sapiens, UniProt Q12809); assay: Inhibition of human ERG at 40 uM by Qpatch assay relative to control; in short: as §3
[10] = Intrinsic clearance in human liver at 1 uM measured after 1 hr by LC-MS/MS method; format: ADME, tissue-based; settings: read-out: CLH
[11] = Stability in rat liver microsomes assessed as compound remaining at 1 uM preincubated for 10 mins followed by NADPH addition measured after 1 hr by LC-MS/MS method; format: ADME, microsome; settings: read-out: Stability
CYP2C9 = CYP2C9 (Homo sapiens, UniProt P11712); assay: Inhibition of CYP2C9 in human liver microsomes at 10 uM using diclofenac as substrate preincubated for 10 mins followed by NADPH addition measured after 10 mins by LC-MS/MS method; format: ADME; settings: probe diclofenac; in short: as §2
[12] = Initial concentration in Sprague-Dawley rat at 2 mg/kg, iv by LC-MS/MS method; format: ADME, organism-based; settings: in vivo; in short: as §1
[13] = Stability in human liver microsomes assessed as compound remaining at 1 uM preincubated for 10 mins followed by NADPH addition measured after 1 hr by LC-MS/MS method; format: ADME, microsome; settings: read-out: Stability
[14] = Stability in Sprague-Dawley rat blood plasma assessed as compound remaining at 2 uM measured after 120 mins by LC-MS/MS method; format: ADME, cell-free; settings: read-out: Stability
[15] = Distribution coefficient, logD of the compound at pH 7.4 by UV-metric method; format: physicochemical; settings: octanol/water
[16] = Solubility of the compound in DMSO by UV-metric method; format: physicochemical
[17] = Intrinsic clearance in rat liver microsomes at 1 uM measured after 1 hr by LC-MS/MS method; format: ADME, microsome; settings: read-out: CLH
[18] = Intrinsic clearance in rat liver at 1 uM measured after 1 hr by LC-MS/MS method; format: ADME, tissue-based; settings: read-out: CLH
[19] = AUC (0 to infinity) in Sprague-Dawley rat at 2 mg/kg, iv by LC-MS/MS method; format: ADME, organism-based; design: dose 2 mg/kg, route intravenous, time infinity; settings: in vivo; in short: as §1
[20] = Half life in human liver microsomes at 1 uM preincubated for 10 mins followed by NADPH addition measured after 1 hr by LC-MS/MS method; format: ADME, microsome
[21] = Dissociation constant, pKa of compound; format: physicochemical
[22] = Stability in Sprague-Dawley rat blood plasma assessed as compound remaining at 2 uM measured after 60 mins by LC-MS/MS method; format: ADME, cell-free; settings: read-out: Stability
CYP1A2 = target: T1, CYP1A2 (Homo sapiens, UniProt P05177); assay: Inhibition of CYP1A2 in human liver microsomes at 10 uM using phenacetin as the substrate preincubated for 10 mins followed by NADPH addition measured after 10 mins by LC-MS/MS method; format: ADME; settings: probe phenacetin; in short: as §2
T1 sequence (P05177 whole entry): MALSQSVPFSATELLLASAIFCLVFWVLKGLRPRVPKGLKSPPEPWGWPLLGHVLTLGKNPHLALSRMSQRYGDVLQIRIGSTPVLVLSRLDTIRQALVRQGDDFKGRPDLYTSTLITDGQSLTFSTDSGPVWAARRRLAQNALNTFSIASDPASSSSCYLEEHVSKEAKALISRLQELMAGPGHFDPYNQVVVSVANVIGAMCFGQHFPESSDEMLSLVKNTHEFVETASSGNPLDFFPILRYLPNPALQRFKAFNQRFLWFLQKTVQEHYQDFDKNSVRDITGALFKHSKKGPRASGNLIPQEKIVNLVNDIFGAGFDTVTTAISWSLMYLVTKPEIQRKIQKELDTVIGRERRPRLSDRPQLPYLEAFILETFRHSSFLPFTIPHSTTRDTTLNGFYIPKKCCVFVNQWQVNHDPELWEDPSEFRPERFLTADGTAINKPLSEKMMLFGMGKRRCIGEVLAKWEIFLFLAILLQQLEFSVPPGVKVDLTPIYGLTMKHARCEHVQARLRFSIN

[23] = Stability in human liver microsomes assessed as compound remaining at 1 uM in absence of NADPH regenerating system measured after 1 hr by LC-MS/MS method; format: ADME, microsome; settings: read-out: Stability
In short: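 Liver microsomal incubation ran for 60 min without the NADPH regenerating system, which was replaced by buffer. Read-out was percent compound remaining.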

[24] = Half life in rat liver microsomes at 1 uM preincubated for 10 mins followed by NADPH addition measured after 1 hr by LC-MS/MS method; format: ADME, microsome
[25] = Half life in Sprague-Dawley rat at 2 mg/kg, iv by LC-MS/MS method; format: ADME, organism-based; settings: in vivo; in short: as §1
[26] = Intrinsic clearance in human liver microsomes at 1 uM measured after 1 hr by LC-MS/MS method; format: ADME, microsome; settings: read-out: CLH
[27] = target: Serine/threonine-protein kinase PAK 4 (Homo sapiens, UniProt O96013); assay: Inhibition of GST-tagged human PAK4 (295 to 591 residues) expressed in Baculovirus expression system by Z'-Lyte assay
In short: (§4)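 FRET-based Z′-Lyte kinase assay run per the kit instructions. Ki values are the average of at least two duplicate experiments; SEM < ±20%.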

[28] = target: Serine/threonine-protein kinase PAK 5 (Homo sapiens, UniProt Q9P286); assay: Inhibition of full length recombinant human His-tagged PAK5 […] expressed in Baculovirus expression system by Z'-Lyte assay
[29] = target: Serine/threonine-protein kinase PAK 1 (Homo sapiens, UniProt Q13153); assay: Inhibition of human PAK1 kinase domain using coumarin and fluorescein-labeled ser/thr19 peptide as substrate preincubated for 15 mins followed by ATP addition measured after 60 mins by Z'-Lyte assay; in short: as §4
Sequence of Serine/threonine-protein kinase PAK 1 (Q13153 whole entry, the tested form may be a part): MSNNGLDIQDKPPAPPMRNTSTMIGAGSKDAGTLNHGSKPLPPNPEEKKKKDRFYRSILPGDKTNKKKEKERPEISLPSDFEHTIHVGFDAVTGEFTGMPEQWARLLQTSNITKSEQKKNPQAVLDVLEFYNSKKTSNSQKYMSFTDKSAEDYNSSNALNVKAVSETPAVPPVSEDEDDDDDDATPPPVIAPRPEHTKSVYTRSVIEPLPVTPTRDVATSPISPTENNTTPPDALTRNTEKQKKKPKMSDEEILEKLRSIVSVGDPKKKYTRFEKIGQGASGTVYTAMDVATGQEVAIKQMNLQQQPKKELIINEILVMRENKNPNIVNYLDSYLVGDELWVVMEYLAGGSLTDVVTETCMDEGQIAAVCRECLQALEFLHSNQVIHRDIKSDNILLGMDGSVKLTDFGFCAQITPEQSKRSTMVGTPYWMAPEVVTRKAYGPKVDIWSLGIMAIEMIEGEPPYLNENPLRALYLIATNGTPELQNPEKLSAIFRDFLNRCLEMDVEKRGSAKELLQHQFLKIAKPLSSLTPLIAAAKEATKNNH

Sequence of CYP2D6 (P10635 whole entry): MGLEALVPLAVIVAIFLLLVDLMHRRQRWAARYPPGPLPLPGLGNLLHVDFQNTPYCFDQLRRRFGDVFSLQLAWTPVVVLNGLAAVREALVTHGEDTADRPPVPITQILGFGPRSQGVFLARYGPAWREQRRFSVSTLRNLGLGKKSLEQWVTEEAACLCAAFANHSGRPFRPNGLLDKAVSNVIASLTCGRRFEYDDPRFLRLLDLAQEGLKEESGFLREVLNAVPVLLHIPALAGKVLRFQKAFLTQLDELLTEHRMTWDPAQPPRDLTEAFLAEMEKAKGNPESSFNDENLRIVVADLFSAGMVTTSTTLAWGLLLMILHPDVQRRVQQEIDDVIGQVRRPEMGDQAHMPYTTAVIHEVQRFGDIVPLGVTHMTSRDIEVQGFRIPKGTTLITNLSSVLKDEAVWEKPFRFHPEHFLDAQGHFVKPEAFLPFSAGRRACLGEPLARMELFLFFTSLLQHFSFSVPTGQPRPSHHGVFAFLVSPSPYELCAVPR
Sequence of Serine/threonine-protein kinase PAK 4 (O96013 whole entry, the tested form may be a part): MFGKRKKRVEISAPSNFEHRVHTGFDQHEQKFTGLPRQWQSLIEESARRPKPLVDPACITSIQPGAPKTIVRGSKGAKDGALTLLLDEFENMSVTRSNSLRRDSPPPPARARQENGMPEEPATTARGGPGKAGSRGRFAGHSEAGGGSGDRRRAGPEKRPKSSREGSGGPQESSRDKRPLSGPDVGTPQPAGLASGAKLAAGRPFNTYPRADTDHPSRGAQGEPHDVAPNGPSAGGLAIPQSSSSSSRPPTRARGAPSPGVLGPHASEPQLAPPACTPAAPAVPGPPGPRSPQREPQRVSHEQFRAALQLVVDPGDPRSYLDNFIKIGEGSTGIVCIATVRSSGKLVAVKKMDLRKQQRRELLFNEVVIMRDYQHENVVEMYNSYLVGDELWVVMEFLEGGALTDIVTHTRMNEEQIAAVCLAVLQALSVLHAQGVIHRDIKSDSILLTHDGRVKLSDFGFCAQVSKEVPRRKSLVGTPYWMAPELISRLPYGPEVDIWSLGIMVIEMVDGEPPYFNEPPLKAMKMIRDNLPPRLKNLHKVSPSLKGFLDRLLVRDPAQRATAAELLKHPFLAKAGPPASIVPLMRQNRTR
Sequence of Voltage-gated inwardly rectifying potassium channel KCNH2 (Q12809 whole entry): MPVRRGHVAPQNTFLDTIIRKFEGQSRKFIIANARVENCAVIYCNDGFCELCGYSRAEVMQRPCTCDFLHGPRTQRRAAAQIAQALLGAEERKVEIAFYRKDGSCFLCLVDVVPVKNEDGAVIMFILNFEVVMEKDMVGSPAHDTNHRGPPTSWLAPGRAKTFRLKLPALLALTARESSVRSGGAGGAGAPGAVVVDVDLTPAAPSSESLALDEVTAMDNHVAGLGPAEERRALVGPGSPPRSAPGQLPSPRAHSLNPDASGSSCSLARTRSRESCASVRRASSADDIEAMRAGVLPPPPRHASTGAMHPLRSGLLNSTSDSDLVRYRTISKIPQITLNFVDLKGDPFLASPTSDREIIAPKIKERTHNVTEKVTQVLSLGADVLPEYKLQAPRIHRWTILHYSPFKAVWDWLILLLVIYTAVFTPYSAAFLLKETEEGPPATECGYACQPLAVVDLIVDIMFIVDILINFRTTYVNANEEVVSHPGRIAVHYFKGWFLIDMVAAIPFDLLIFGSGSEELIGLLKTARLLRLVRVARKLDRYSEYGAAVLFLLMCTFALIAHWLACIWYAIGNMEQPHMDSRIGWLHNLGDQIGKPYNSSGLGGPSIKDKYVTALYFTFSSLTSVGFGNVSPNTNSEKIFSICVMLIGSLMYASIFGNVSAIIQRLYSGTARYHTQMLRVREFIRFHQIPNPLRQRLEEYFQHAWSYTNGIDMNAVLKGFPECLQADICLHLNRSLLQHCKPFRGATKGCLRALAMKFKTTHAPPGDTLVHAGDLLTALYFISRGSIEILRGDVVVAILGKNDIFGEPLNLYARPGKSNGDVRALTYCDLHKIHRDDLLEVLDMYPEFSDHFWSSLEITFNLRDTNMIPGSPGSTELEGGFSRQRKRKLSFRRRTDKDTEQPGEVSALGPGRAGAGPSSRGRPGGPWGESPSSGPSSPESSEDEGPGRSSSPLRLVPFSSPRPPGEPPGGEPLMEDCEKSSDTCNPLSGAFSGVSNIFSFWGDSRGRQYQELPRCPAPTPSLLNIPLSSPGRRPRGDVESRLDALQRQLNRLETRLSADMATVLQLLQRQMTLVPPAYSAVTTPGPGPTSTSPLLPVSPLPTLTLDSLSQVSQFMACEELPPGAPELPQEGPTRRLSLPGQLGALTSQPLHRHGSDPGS
Sequence of hERG (KCNH2) (Q12809 whole entry): as above
Sequence of CYP3A4 (P08684 whole entry, canonical isoform): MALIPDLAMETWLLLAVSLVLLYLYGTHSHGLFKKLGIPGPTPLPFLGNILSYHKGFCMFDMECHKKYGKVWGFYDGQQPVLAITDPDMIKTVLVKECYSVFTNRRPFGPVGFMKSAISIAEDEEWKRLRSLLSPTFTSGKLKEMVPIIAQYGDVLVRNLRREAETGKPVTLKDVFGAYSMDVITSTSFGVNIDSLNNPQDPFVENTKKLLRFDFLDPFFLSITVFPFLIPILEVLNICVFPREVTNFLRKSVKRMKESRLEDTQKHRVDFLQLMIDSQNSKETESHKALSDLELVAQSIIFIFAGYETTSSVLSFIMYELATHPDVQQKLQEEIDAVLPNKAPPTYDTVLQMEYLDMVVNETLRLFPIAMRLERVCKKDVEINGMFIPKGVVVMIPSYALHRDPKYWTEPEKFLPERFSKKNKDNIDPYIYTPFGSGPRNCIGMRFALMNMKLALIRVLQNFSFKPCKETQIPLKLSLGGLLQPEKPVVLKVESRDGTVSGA
Sequence of CYP2C9 (P11712 whole entry): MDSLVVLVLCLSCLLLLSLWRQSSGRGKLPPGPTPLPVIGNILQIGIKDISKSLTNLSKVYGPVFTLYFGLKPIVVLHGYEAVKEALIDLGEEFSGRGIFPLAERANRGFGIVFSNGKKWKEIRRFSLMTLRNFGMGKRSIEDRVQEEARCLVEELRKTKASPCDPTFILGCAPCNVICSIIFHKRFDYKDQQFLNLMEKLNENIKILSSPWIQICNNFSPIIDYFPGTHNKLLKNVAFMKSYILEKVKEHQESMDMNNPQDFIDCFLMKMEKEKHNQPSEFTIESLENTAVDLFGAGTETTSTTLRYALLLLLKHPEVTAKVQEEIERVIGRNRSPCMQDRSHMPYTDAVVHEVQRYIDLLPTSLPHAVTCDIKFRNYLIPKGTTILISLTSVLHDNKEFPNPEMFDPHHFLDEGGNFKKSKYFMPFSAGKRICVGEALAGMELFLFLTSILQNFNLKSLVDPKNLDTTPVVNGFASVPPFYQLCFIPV

AUC(0-t) [1]: 465 ng·h/mL
Vd [2]: 6.43 L/kg
logP [3]: 2.54
inhibition at 10 min, 10 µM (CYP3A4): 2.3%
inhibition at 10 min, 10 µM (CYP2D6): 1.8%
solubility [4]: > 10000 µg/mL
inhibition at 10 min, 10 µM (CYP2C19): 12.2%
solubility [5]: > 10000 µg/mL
remaining at 1 h, 1 µM [6]: 97%
clearance [7]: 70.7 mL/min/kg
Cmax [8]: 736 ng/mL
CLint scaled at 1 µM [10]: 25.8 mL/min/kg
remaining at 1 h, 1 µM [11]: 36.9%
inhibition at 10 min, 10 µM (CYP2C9): 15.1%
C0 [12]: 736 ng/mL
remaining at 1 h, 1 µM [13]: 41.9%
remaining at 2 h, 2 µM [14]: 115%
logD [15]: 1.9
solubility [16]: > 30 mM
microsomal CLint at 1 µM [17]: 33.2 µL/min/mg
CLint scaled at 1 µM [18]: 59.7 mL/min/kg
AUC(0-inf) [19]: 472 ng·h/mL
half-life at 1 µM [20]: 48.4 min
pKa [21]: 7.93
remaining at 1 h, 2 µM [22]: 110%
inhibition at 10 min, 10 µM (CYP1A2): 17.2%
remaining at 1 h, 1 µM [23]: 103%
half-life at 1 µM [24]: 41.8 min
half-life [25]: 87.6 min
microsomal CLint at 1 µM [26]: 28.7 µL/min/mg
Compound: C[C@@H]1CN(C(=O)c2nc(Nc3cc(C4CC4)[nH]n3)c3cc(Cl)ccc3n2)CCN1.Cl
IC50 [9]: > 40000 nM
inhibition at 40 µM (hERG (KCNH2)): 42%

IC50 [27]: 11.1 nM
IC50 [28]: 15 nM
Ki [29]: 3110 nM
Compound: C[C@@H]1CN(C(=O)c2nc(Nc3cc(C4CC4)[nH]n3)c3cc(Cl)ccc3n2)CCN1

From ChEMBL document CHEMBL4028914, “Structure-Based Design of 6-Chloro-4-aminoquinazoline-2-carboxamide Derivatives as Potent and Selective p21-Activated Kinase 4 (PAK4) Inhibitors” (J Med Chem, 2018)
